According to ChEMBL document CHEMBL1687849, “Lauroside B, a megastigmane glycoside from Laurus nobilis (bay laurel) leaves, induces apoptosis in human melanoma cell lines by inhibiting NF-κB activation” (J Nat Prod, 2011):
The source made the active and inactive calls. The rule behind the calls is not given here.

Experiments:
A-375 [1] = assay: Inhibition of NF-kappaB DNA binding activity in human A375 cells at 30 uM after 4 hrs by electrophoretic mobility shift assay; type: cell-based
Summary of the method: (§1)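 A375 cells treated at 30 μM; whole-cell extracts taken at 0, 1, 2, 4, 8 and 24 h. Extract (12 μg protein in 0.1% Triton X-100 buffer) incubated 30 min with 32P-labelled κB probe. Complexes resolved on nondenaturing 4% polyacrylamide gel and quantified by phosphorimaging, normalized to the nonspecific protein-DNA complex in the same lane. Three experiments.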

A-375 [2] = assay: Inhibition of NF-kappaB DNA binding activity in human A375 cells at 30 uM after 8 hrs by electrophoretic mobility shift assay; type: cell-based; summary of the method: as §1
WM-115 [3] = assay: Antiproliferative activity against human WM115 cells after 24 to 72 hrs by MTT assay; type: functional, cell-based
Summary of the method: (§2)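 Cells grown in DMEM with 10% FBS, glutamine, HEPES and antibiotics at 37 °C, 5% CO2. Seeded at 1×10^4 cells/well and treated at 3, 10 or 30 μM for 24, 48 or 72 h. MTT (5 mg/mL stock) then added for 3 h at 37 °C. Crystals dissolved in 50% DMF/20% SDS pH 4.5; OD read at 620 nm. n = 3, mean ± SEM, ANOVA with Bonferroni.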

A-375 [4] = assay: Inhibition of NF-kappaB DNA binding activity in human A375 cells at 30 uM after 2 hrs by electrophoretic mobility shift assay; type: cell-based; summary of the method: as §1
A-375 [5] = assay: Induction of apoptosis in human A375 cells assessed as early apoptotic cells at 30 uM after 48 hrs by annexin V/propidium iodide based flow cytometry; type: functional
Summary of the method: (§3)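 A375 cells attached overnight, then treated 48 h with test compound (30 μM) or curcumin (20 μM). Adherent and floating cells pooled, washed in PBS and resuspended at 10^6/mL in HEPES pH 7.4/NaCl/CaCl2 binding buffer. 10^5 cells stained 15 min at room temperature in the dark with FITC-annexin V and PI, then flow cytometry. Quadrants scored as early apoptotic, late apoptotic or necrotic. Three experiments.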

SK-MEL-28 [6] = assay: Antiproliferative activity against human SK-MEL-28 cells after 24 to 72 hrs by MTT assay; type: functional, cell-based; summary of the method: as §2
A-375 [7] = assay: Antiproliferative activity against human A375 cells at 30 uM after 72 hrs by MTT assay; type: functional; settings: A-375, 72 h; summary of the method: as §2
[8] = Decrease in NFkappaB-mediated XIAP gene expression in human A375 cells at 30 uM after 8 hrs by Western blot analysis; type: cell-based; settings: A-375
A-375 [9] = assay: Activation of caspase 3 in human A375 cells assessed as cleavage of substrate PARP at 30 uM by Western blot analysis; type: functional, cell-based
Summary of the method: (§4)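 Whole-cell A375 lysates collected 0, 1, 2, 4 and 8 h after 30 μM treatment, made in Tris/HCl pH 7.4 buffer with 0.1% Triton X-100, EDTA, vanadate, PMSF and protease inhibitors. 20 μg protein per lane on SDS-PAGE and nitrocellulose. Probed overnight at 4 °C for pro-caspase-3 and PARP, with β-actin; HRP secondary, ECL detection. Three separate experiments.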

WM-115 [10] = assay: Antiproliferative activity against human WM115 cells at 3 to 30 uM by MTT assay; type: functional, cell-based; settings: TDE = time-dependent effect; summary of the method: as §2
A-375 [11] = assay: Induction of apoptosis in human A375 cells assessed as necrotic apoptotic cells at 30 uM after 48 hrs by annexin V/propidium iodide based flow cytometry; type: functional; summary of the method: as §3
A-375 [12] = assay: Antiproliferative activity against human A375 cells at 3 to 30 uM by MTT assay; type: functional, cell-based; settings: TDE = time-dependent effect; summary of the method: as §2
SK-MEL-28 [13] = assay: Antiproliferative activity against human SK-MEL-28 cells at 3 to 30 uM by MTT assay; type: functional, cell-based; settings: TDE = time-dependent effect; summary of the method: as §2
A-375 [14] = assay: Antiproliferative activity against human A375 cells after 24 to 72 hrs by MTT assay; type: functional, cell-based; summary of the method: as §2
SK-MEL-28 [15] = assay: Antiproliferative activity against human SK-MEL-28 cells at 30 uM after 72 hrs by MTT assay; type: functional; settings: SK-MEL-28, 72 h; summary of the method: as §2
A-375 [16] = assay: Induction of apoptosis in human A375 cells assessed as late apoptotic cells at 30 uM after 48 hrs by annexin V/propidium iodide based flow cytometry; type: functional; summary of the method: as §3
A-375 [17] = assay: Inhibition of NF-kappaB DNA binding activity in human A375 cells at 30 uM after 1 hr by electrophoretic mobility shift assay; type: cell-based; summary of the method: as §1
A-375 [18] = assay: Inhibition of NF-kappaB DNA binding activity in human A375 cells at 30 uM after 24 hrs by electrophoretic mobility shift assay; type: cell-based; summary of the method: as §1
A-375 [19] = assay: Activation of caspase 3 in human A375 cells assessed as reduction in pro-caspase 3 at 30 uM by Western blot analysis; type: functional, cell-based; settings: TDE = time-dependent effect; summary of the method: as §4
A-375 [20] = assay: Inhibition of NF-kappaB activation in human A375 cells assessed as IkappaB-alpha degradation at 30 uM by Western blot analysis; type: cell-based; settings: TDE = time-dependent effect
Summary of the method: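 A375 cells treated at 30 μM for 1, 2, 4 and 8 h. Cytosolic extracts (40 μg protein) run on SDS-PAGE and transferred to nitrocellulose. Probed overnight at 4 °C for IκB-α, HRP secondary, ECL detection. Three separate experiments.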

[21] = Decrease in NFkappaB-mediated c-FLIP gene expression in human A375 cells at 30 uM after 8 hrs by Western blot analysis; type: cell-based; settings: A-375
[22] = Antiproliferative activity against human NHEM at 3 to 30 uM after 24 to 72 hrs by MTT assay
Summary of the method: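 Normal human epidermal melanocytes grown in melanocyte growth medium 2. Seeded at 1×10^4 cells/well and treated at 3, 10 or 30 μM for 24, 48 or 72 h. MTT (5 mg/mL stock) then added for 3 h at 37 °C. Formazan dissolved in 50% DMF/20% SDS pH 4.5; absorbance at 620 nm.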

WM-115 [23] = assay: Antiproliferative activity against human WM115 cells at 30 uM after 72 hrs by MTT assay; type: functional; settings: WM-115, 72 h; summary of the method: as §2
A-375 [24] = assay: Induction of apoptosis in human A375 cells assessed as early apoptotic cells at 20 uM after 48 hrs by annexin V/propidium iodide based flow cytometry; type: functional; summary of the method: as §3
A-375 [25] = assay: Induction of apoptosis in human A375 cells assessed as necrotic apoptotic cells at 20 uM after 48 hrs by annexin V/propidium iodide based flow cytometry; type: functional; summary of the method: as §3
A-375 [26] = assay: Induction of apoptosis in human A375 cells assessed as late apoptotic cells at 20 uM after 48 hrs by annexin V/propidium iodide based flow cytometry; type: functional; summary of the method: as §3

C[C@H](/C=C/[C@@]1(O)[C@H](CO)CC(=O)CC1(C)C)O[C@@H]1O[C@H](CO)[C@@H](O)[C@H](O)[C@H]1O [LAUROSIDE B]
inhibition (A-375 [1]): 60% | inhibition (A-375 [2]): 86% | inhibition (WM-115 [3]): Dose-dependent effect | inhibition (A-375 [4]): 20% | Activity (A-375 [5]): 0.6% | inhibition (SK-MEL-28 [6]): Dose-dependent effect | inhibition at 30 µM (A-375 [7]): 65% | Activity [8]: Active | Activity (A-375 [9]): Active | inhibition (WM-115 [10]): tde | Activity (A-375 [11]): 5.1% | inhibition (A-375 [12]): tde | inhibition (SK-MEL-28 [13]): tde | inhibition (A-375 [14]): Dose-dependent effect | inhibition at 30 µM (SK-MEL-28 [15]): 33% | Activity (A-375 [16]): 35% | inhibition (A-375 [17]): 6% | inhibition (A-375 [18]): 100% | Activity (A-375 [19]): tde | Activity (A-375 [20]): tde | Activity [21]: Active | Activity [22]: Non-toxic | inhibition at 30 µM (WM-115 [23]): 50%

COc1cc(/C=C/C(=O)CC(=O)/C=C/c2ccc(O)c(OC)c2)ccc1O [CURCUMIN]
Activity (A-375 [24]): 3.4% | Activity (A-375 [25]): 10.3% | Activity (A-375 [26]): 80%
